A1 apoptosis 2: A1 inhibitors via caspase activation, primary screen, cell-based, luminescence, HTS, two replicates; MEF A1-2A-BIM cells, caspase-Glo luminescence, 3 h; percent of clofoctol response, DMSO zero; caspase activation, % (no concentration beside the values); 24,000 tested, under 10 active; in the data active means caspase activation above about 5.9%; inconclusive means no clear call, values can overlap the other calls; inactive means below about 2.2%
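Test system – A1-2A-BIM-expressing MEF cells · Input – 2500 cells/well · Medium – RPMI-1640 growth medium with 10% FBS · Compound dosing – 50 nL pinned compound · Timing – 3 h compound exposure at 37 °C · Technique – Caspase-Glo luminescence (DEVD substrate) · Evaluation – Caspase-3/7 activity from luminescence increase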
INS-1E rescue: protection of INS-1E cells from cytokine death, primary screen, ATP luminescence, single point | INS-1E cytokine-induced death, 48 h; normalised: neutral wells 0, positive control 100 | protection from cytokine-induced ATP loss, % at 10 µM | 20,000 tested, 0.1% active;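 active means mean replicate protection from cytokine-induced ATP loss at least 50% and at least 75% of replicates each reaching 50%; inconclusive means meets only one of the two criteria, mean or replicate share; inactive means fails both the mean and replicate share criteria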
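Assay system: INS-1E rat insulinoma cells. Amount: 8000 cells per well. Medium: phenol-red-free RPMI with 5% fetal bovine serum. Reagent: IL-1β, TNF-α and IFN-γ cytokine mix. Doses: one compound concentration, pin transfer. Schedule: 48 h co-treatment, 10 min post-lysis read. Detection: CellTiter-Glo luminescence measuring cellular ATP.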
T cruzi HTS: inhibitors of intracellular Trypanosoma cruzi, primary screen, cell-based, plate reader, single point, set 2. 22,000 tested, 4.9% active. intracellular Trypanosoma cruzi in host cells. activity score (inhibition), % at 5.01 µM; in the data active means activity score above about 55%; inconclusive means no clear call, values can overlap the other calls;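 further: parasites and compound incubated about four days before reading; 0% = median of neutral control wells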
An asterisk follows results filed as active; ? = inconclusive; . = no result shown. Only a selection was taken, and hits are over-represented in it overall.

SMILES	A1 apoptosis 2	INS-1E rescue	T cruzi HTS
C[C@H](CO)N1C[C@H](C)[C@@H](CN(C)Cc2ccc(Oc3ccccc3)cc2)Oc2c(NC(=O)C3CC3)cccc2C1=O	-1.3	-24.6	47.6
C[C@H](CO)N1C[C@H](C)[C@H](CN(C)C(=O)Nc2ccc(F)cc2)Oc2c(cccc2N(C)C)C1=O	.	8.4	-0.7
C[C@@H]1CN([C@H](C)CO)C(=O)c2cccc(NC(=O)c3cnccn3)c2O[C@H]1CN(C)Cc1ccc(C(F)(F)F)cc1	-0.2	-3.6	-2.8
C[C@H]1CN([C@@H](C)CO)C(=O)c2cccc(NS(=O)(=O)c3ccc(F)cc3)c2O[C@H]1CN(C)C(=O)Nc1ccccc1	.	-1.4	-1.4
C[C@@H]1CN([C@H](C)CO)C(=O)Cc2cc(NC(=O)CCCCCC(=O)Nc3ccccc3N)ccc2O[C@H]1CN(C)Cc1ccc2c(c1)OCO2	-0.5	-4.9	-23.8
C[C@H]1CN([C@@H](C)CO)C(=O)c2cc(NC(=O)NC3CCCCC3)ccc2O[C@H]1CN(C)Cc1ccc2c(c1)OCO2	-0.2	5.2	58.4*
C[C@H]1CN([C@@H](C)CO)C(=O)Cc2cc(NC(=O)Nc3cccc4ccccc34)ccc2O[C@H]1CN(C)CC1CCCCC1	.	-46.8	61.8*
COc1ccc(CN(C)C[C@@H]2Oc3ccc(NC(=O)Cc4ccccc4)cc3CC(=O)N([C@@H](C)CO)C[C@@H]2C)cc1	0.0	-4.0	66.9*
C[C@@H]1CCCCO[C@H](CN(C)C(=O)Nc2ccc(C(F)(F)F)cc2)[C@@H](C)CN([C@H](C)CO)C(=O)c2cc(NC(=O)NC3CCCCC3)ccc2O1	.	-4.0	67.8*
O=C(CCCCCCC(=O)Nc1ccccc1O)N/N=C/c1cc(F)ccc1O	-0.4	-4.3	37.1
C[C@@H]1CN([C@@H](C)CO)C(=O)c2cccc(NC(=O)CCCCCC(=O)Nc3ccccc3N)c2O[C@H]1CN(C)Cc1ccccc1	-0.8	19.3	71.8*
C[C@H]1CN([C@@H](C)CO)C(=O)c2cccc(NC(=O)c3cnccn3)c2O[C@H]1CN(C)C(=O)Nc1ccc(F)cc1	-1.1	26.0	-18.1
COc1ccc(S(=O)(=O)N(C)C[C@H]2Oc3c(NC(=O)c4nc5ccccc5s4)cccc3C(=O)N([C@@H](C)CO)C[C@H]2C)cc1	.	-19.4	30.2
C[C@@H]1CN([C@H](C)CO)C(=O)c2cccc(NC(=O)C3CC3)c2O[C@@H]1CN(C)Cc1ccc(Oc2ccccc2)cc1	.	-23.9	-8.0
CC(C)=CCc1cc(/C=C2\OC(=O)C(c3cc4c(cc3O)OC(C)(C)CC4)C2=O)ccc1O (stereo not given)	-0.4	.	.
C[C@H]1CN([C@@H](C)CO)C(=O)Cc2cc(NC(=O)Nc3ccccc3)ccc2O[C@H]1CN(C)Cc1ccc(C(=O)Nc2ccccc2N)cc1	-0.4	11.7	69.3*
C[C@@H]1CN([C@H](C)CO)C(=O)Cc2cc(NS(=O)(=O)c3ccccc3)ccc2O[C@@H]1CN(C)Cc1ccc(C(=O)Nc2ccccc2N)cc1	-0.2	1.3	58.1*
COc1ccc(CN(C)C[C@@H]2OCCCC[C@H](C)Oc3ccc(NC(=O)Nc4ccccc4)cc3C(=O)N([C@@H](C)CO)C[C@H]2C)cc1	-0.8	.	.
C[C@H](CO)N1C[C@H](C)[C@H](CN(C)Cc2cccc(C(F)(F)F)c2)Oc2ncc(-c3cc4ccccc4o3)cc2C1=O	.	.	90.2*
C[C@H](CO)N1C[C@H](C)[C@H](CN(C)Cc2ccc(-c3ccccc3)cc2)Oc2c(NC(=O)Nc3cccc4ccccc34)cccc2C1=O	0.2	.	.
C[C@@H]1CN([C@@H](C)CO)C(=O)c2cc(NS(=O)(=O)c3ccc(Cl)cc3)ccc2O[C@H]1CN(C)Cc1ccc(C(F)(F)F)cc1	0.4	.	20.3
C[C@@H]1CN([C@@H](C)CO)C(=O)c2cc(NC(=O)Nc3ccc(C(F)(F)F)cc3)ccc2O[C@@H](C)CCCCO[C@@H]1CN(C)CC1CCCCC1	-0.5	.	.
C[C@H](CO)N1C[C@H](C)[C@@H](CN(C)S(=O)(=O)c2cccs2)Oc2ccc(NC(=O)NC3CCCCC3)cc2C1=O	1.8	6.9	-6.2
C[C@@H]1CN([C@H](C)CO)C(=O)Cc2cc(NC(=O)Nc3ccc4c(c3)OCO4)ccc2O[C@@H]1CN(C)Cc1ccc(C(F)(F)F)cc1	.	-24.9	75.6*
C[C@H](CO)N1C[C@H](C)[C@H](CN(C)CC2CCCC2)OCc2cn(nn2)CCCC1=O	.	2.4	-33.9
SMILES	A1 apoptosis 2	INS-1E rescue	T cruzi HTS
C[C@@H]1CCCCO[C@H](CN(C)C(=O)C2CCCCC2)[C@@H](C)CN([C@H](C)CO)C(=O)c2cc(NC(=O)Nc3ccc(C(F)(F)F)cc3)ccc2O1	-0.6	-20.7	61.2*
CNC[C@H]1OCCCC[C@H](C)Oc2ccc(NS(=O)(=O)c3c(C)noc3C)cc2C(=O)N([C@@H](C)CO)C[C@H]1C	0.4	.	.
COc1ccc(S(=O)(=O)Nc2cccc3c2O[C@H](CN(C)S(=O)(=O)c2cccs2)[C@H](C)CN([C@@H](C)CO)C3=O)cc1	0.7	15.5	17.6
COc1ccc(NC(=O)Nc2ccc3c(c2)C(=O)N([C@H](C)CO)C[C@H](C)[C@H](CN(C)Cc2ccc(Cl)c(Cl)c2)OCCCC[C@@H](C)O3)cc1	.	-27.5	63.8*
COc1ccc(S(=O)(=O)N(C)C[C@@H]2Oc3ccc(NC(=O)CCC(F)(F)F)cc3CC(=O)N([C@@H](C)CO)C[C@H]2C)cc1	1.2	.	.
CCCC(O)C#Cc1cnc2c(c1)C(=O)N([C@H](C)CO)C[C@H](C)[C@H](CN(C)S(=O)(=O)c1cccs1)O2 (stereo not given in full)	1.2	.	11.9
C[C@H](CO)N1C[C@H](C)[C@@H](CN(C)Cc2ccc(Oc3ccccc3)cc2)Oc2c(NC(=O)Nc3ccccc3)cccc2C1=O	-0.9	-46.4	77.8*
C[C@@H]1CCCCO[C@H](CN(C)C(=O)NC2CCCCC2)[C@@H](C)CN([C@H](C)CO)C(=O)c2cc(NS(=O)(=O)c3cccs3)ccc2O1	0.3	12.9	-9.4
Cc1cc(C(=O)Nc2cccc3c2O[C@H](CN(C)Cc2ccc(C(F)(F)F)cc2)[C@H](C)CN([C@@H](C)CO)C3=O)n(C)n1	-2.0	-2.7	-4.0
CC(C)NC(=O)Nc1ccc2c(c1)CC(=O)N([C@H](C)CO)C[C@H](C)[C@@H](CN(C)C(=O)NC(C)C)O2	-0.4	.	.
C[C@H](CO)N1C[C@H](C)[C@H](CN(C)Cc2ccc(Oc3ccccc3)cc2)Oc2c(NC(=O)Nc3cccc4ccccc34)cccc2C1=O	-0.3	-59.2	65.6*
C[C@H]1CN([C@@H](C)CO)C(=O)c2cccc(NC(=O)Nc3cccc4ccccc34)c2O[C@@H]1CN(C)C(=O)Nc1ccc(F)cc1	0.7	-5.1	21.7
C[C@H](CO)N1C[C@H](C)[C@H](CN(C)Cc2ccc(Cl)c(Cl)c2)Oc2c(NS(=O)(=O)c3ccc(F)cc3)cccc2C1=O	.	-15.1	-39.4

Screening results deposited in PubChem by Broad Institute.
